These results are taken from PubChem BioAssay.

The nature of assay [1]: inhibitors of TNFa-induced NFkB p65 translocation, primary screen, imaging, HUVEC, MLSMR starter and 10KST1 sets (AID 438;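 active means inhibition above 20% together with a positive visual image hit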;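 further: compound added about 3h40 before a 20 min TNFalpha stimulation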;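 on inhibition: signal is the nuclear over cytoplasmic p65 intensity ratio per well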). The conditions noted are these: HUVEC TNFa-induced p65 nuclear translocation; cell count: measured here: nuclei count (cytotoxicity indicator), at 2.08 µM; inhibition: at 2 µM, stronger effect = higher value, 0% TNFa-plus-vehicle, 100% no-TNFa wells.
The nature of assay [2]: inhibitors of mutant huntingtin aggregation, primary screen, imaging, exon1htt(103Q)mCFP cells, high-content imaging (AID 483;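 active means visual image review flags a hit and inhibition of aggregation exceeds 20%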;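 further: compound exposure lasted 3 days before fixation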;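 on nuclei count: percent of the per-plate median nuclei count of sample wells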). The following applies: exon1htt(103Q)mCFP cell line, aggregate imaging, at 2 µM; inhibition of aggregation: stronger effect = higher value; nuclei count: measured here: cell count, toxicity.
Assay [3] can be described thus: inhibitors of E-selectin induction by TNFa, primary screen, imaging, HUVEC, immunofluorescence, MLSMR starter and 10KST1 sets (AID 487;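 active means visually confirmed hit in the image check and inhibition above 20%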;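 on inhibition: signal is fraction of cell area covered by stained E-selectin grains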;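 on nuclei count: 100% = median nuclei count of all wells on the same plate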). The conditions noted are these: HUVEC TNFalpha-induced E-selectin immunofluorescence imaging, at 2 µM; inhibition: stronger effect = higher value; nuclei count: measured here: cell number, toxicity.
Assay [4] addresses Voltage-gated potassium channel subunit beta-2 (Rattus norvegicus) (UniProt P62483). The assay can be described thus: KvBeta enzyme negative modulators, primary screen, biochemical, NADPH fluorescence (AID 622;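 active means fluorescence slope higher than the sample average by over 3 SD, cut at about -0.22 in these data, passing the limit was not always enough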;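 further: slope of raw intensity against log time taken from 70 to 1610 s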). The following applies: recombinant KvBeta, 4-cyanobenzaldehyde reduction, at 10 µM, stronger effect = higher value.
The target is the same in assay [5]. The assay can be described thus: KvBeta positive modulators, primary screen, biochemical, NADPH fluorescence (AID 623;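 active means NADPH fluorescence slope more negative than the mean of all samples by about 3 SD, 99.7% confidence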;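 further: fluorescence intensity change per second fitted from 20 to 320 s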). The conditions noted are these: Recombinant KvBeta, NADPH fluorescence decrease slope, 10 min; at 10 µM; stronger effect = lower value.
Assay [6] addresses Muscarinic acetylcholine receptor M4 (Homo sapiens) (UniProt P08173). The assay can be described thus: compounds altering M4/GIRK thallium flux, either direction, primary screen, M4 allosteric agonist project, cell-based, HEK293 M4/GIRK, BTC-AM (AID 625).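 Further: thallium influx through GIRK channels coupled to M4 in HEK293 cells with BTC-AM dye.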 The following applies: at 10 µM, actives lie on both sides. In outline: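 Material – HEK293 cells with M4 receptor and GIRK channels · Buffer or medium – pH 7.3 thallium assay buffer · Doses – one dose, 10 µM final · Timing – cells overnight at 37 °C, BTC-AM loading 1 h, reads 2 min total · Measured by – kinetic fluorescence with BTC-AM dye · Controls – carbachol and DMSO controls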

Assay [7] in a line: inhibitors of Sendai virus-induced IRF3 signaling, primary screen, TLR/RLR signaling modifier project, cell-based, Sendai virus stimulus, luciferase, 10K MLSCN set (AID 602276;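 active means inhibition at or above 50% at 10 µM; inactive means inhibition below 50%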;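 further: firefly luciferase from ISG56 promoter only with Renilla not read in this screen; 0% = Sendai virus plus DMSO and 100% = medium plus DMSO without virus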). The conditions noted are these: HEK293 RL24 IRF3 luciferase reporter, at 10 µM, stronger effect = higher value.
A short description of assay [8]: inhibitors of poly I:C-induced TLR3 signaling, primary screen, cell-based, poly I:C stimulus, luciferase, 10K MLSCN set (AID 602277;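 active means inhibition of the reporter signal at or above 50%; inactive means inhibition below 50%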). The conditions noted are these: HEK293-TLR3 RL24 IRF3 luciferase reporter, at 10 µM, stronger effect = higher value. For orientation: A reporter such as luciferase makes a cellular process visible.

Active and inactive are the calls of the source.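 How the source made its calls, unless noted: active means fluorescence slope after compound addition differing from the mean of all tested samples at 99.7% confidence, mostly higher but some lower; inactive means the rest.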

Muscarinic acetylcholine receptor M4 (Homo sapiens), sequence (P08173 whole entry, looked up): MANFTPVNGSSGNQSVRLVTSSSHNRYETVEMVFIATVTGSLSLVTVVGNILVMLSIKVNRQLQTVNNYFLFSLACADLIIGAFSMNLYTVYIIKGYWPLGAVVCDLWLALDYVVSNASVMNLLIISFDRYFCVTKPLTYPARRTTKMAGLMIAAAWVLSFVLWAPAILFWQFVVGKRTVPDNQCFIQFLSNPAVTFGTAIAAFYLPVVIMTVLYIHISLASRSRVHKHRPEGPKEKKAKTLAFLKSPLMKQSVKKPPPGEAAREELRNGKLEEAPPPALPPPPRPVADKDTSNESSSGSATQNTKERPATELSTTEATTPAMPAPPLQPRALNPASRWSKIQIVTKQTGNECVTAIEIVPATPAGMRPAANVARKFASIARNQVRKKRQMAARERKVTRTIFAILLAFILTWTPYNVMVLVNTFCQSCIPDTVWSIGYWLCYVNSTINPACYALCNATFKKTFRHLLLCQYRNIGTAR
Voltage-gated potassium channel subunit beta-2 (Rattus norvegicus), sequence (P62483 whole entry, looked up): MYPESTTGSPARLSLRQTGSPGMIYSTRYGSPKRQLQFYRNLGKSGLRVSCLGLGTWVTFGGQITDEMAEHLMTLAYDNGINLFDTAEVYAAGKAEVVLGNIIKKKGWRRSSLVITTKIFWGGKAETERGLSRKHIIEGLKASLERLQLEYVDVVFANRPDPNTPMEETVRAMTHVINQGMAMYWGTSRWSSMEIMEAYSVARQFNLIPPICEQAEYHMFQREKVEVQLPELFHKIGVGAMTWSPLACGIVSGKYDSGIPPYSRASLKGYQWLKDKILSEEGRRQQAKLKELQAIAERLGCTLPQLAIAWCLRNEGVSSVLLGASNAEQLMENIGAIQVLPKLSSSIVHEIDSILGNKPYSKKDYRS

The term inhibition denotes the relative decrease from the control value, in per cent. Consider `O=C(NC1(C(F)(F)F)NC(=O)N(Cc2ccco2)C1=O)c1cccnc1` (centres undefined), for which the cell count in assay [1] turned out to be 495. In addition, the inhibition in assay [1] is 1.8% (inactive); in assay [3], -26.5% (inactive); in assay [7], 9.43% (inactive); in assay [8], 12.8% (inactive). In addition, the inhibition of aggregation in assay [2] was 1.2% (inactive). Also, the nuclei count in assay [2] turned out to be 104%; in assay [3] it was 122%. Also, the fluorescence slope in assay [4] was -0.461 (inactive); in assay [6], 0.00405 (inactive). Also, the NADPH fluorescence slope in assay [5] was -8.5e-05 (inactive).
Regarding `O=C(Cn1cnc2sc(-c3ccccc3)cc2c1=O)N1CCOCC1`, the cell count in assay [1] worked out at 353. For the same molecule, the inhibition is 6.9% (inactive) in assay [1], -123% (inactive) in assay [3], 6.22% (inactive) in assay [7] and -5.03% (inactive) in assay [8]. In addition, the inhibition of aggregation in assay [2] was 15.6% (inactive). For the same molecule, the figures for the nuclei count in assay [2] and in assay [3] were 98.1% and 114%, respectively. For the same molecule, the fluorescence slope in assay [4] is -0.445 (inactive); in assay [6] it was 0.00489 (inactive). In addition, the NADPH fluorescence slope in assay [5] is -4.1e-05 (inactive).
In the case of `CCOc1ccc2nc(NC(=O)C(NS(=O)(=O)c3cccs3)C(C)C)sc2c1` (centres undefined), the cell count in assay [1] came to 390. The inhibition in assay [1] is 10% (inactive); in assay [3], -146% (inactive); in assay [7] it was 18.1% (inactive); in assay [8] it was 20.4% (inactive). In addition, the inhibition of aggregation in assay [2] was 6.2% (inactive). Also, the results for the nuclei count in assay [2] and in assay [3] were 105% and 122%, respectively. The results for the fluorescence slope in assay [4] and in assay [6] were -0.423 (inactive) and 0.00543 (inactive), respectively. Further, the NADPH fluorescence slope in assay [5] was 2.6e-05 (inactive).
As for `O=C(CSc1ncnc2sc3c(c12)CCCCC3)NCc1ccco1`, in assay [1], the cell count amounted to 354. Besides, the inhibition in assay [1] was -5.1% (inactive); in assay [3] it was -196% (inactive); in assay [7] it was 17.7% (inactive); in assay [8] it was 35.5% (inactive). Further, the inhibition of aggregation in assay [2] was -11.3% (inactive). The nuclei count in assay [2] amounted to 93.9%; in assay [3] it was 128%. Moreover, the values for the fluorescence slope in assay [4] and in assay [6] were -0.472 (inactive) and 0.0063 (inactive), respectively. Besides, in assay [5], the NADPH fluorescence slope was -1.4e-05 (inactive).
For the molecule `COc1ccc(-c2n[nH]c(C)c2-c2ccc(Cl)cc2)c(O)c1OC`, the cell count in assay [1] was found to be 403. Further, the inhibition was -9.6% (inactive) in assay [1], -45.3% (inactive) in assay [3], 20.1% (inactive) in assay [7] and 24.5% (inactive) in assay [8]. The inhibition of aggregation in assay [2] was -24.2% (inactive). Also, the nuclei count in assay [2] was determined as 104%; in assay [3] it was 133%. In addition, the fluorescence slope was -0.529 (inactive) in assay [4] and 0.00338 (inactive) in assay [6]. Also, in assay [5], the NADPH fluorescence slope is -0.00026 (inactive).
Consider `Nc1cc(C(=O)O)ccc1Nc1ccccc1`, for which the cell count in assay [1] came out at 423. The inhibition in assay [1] is -9.8% (inactive); in assay [3] it was 15.1% (inactive); in assay [7] it was -4.17% (inactive); in assay [8] it was -19% (inactive). In addition, in assay [2], the inhibition of aggregation is 20.7% (inactive). For the same molecule, the nuclei count in assay [2] came out at 86.5%; in assay [3], 101%. The fluorescence slope in assay [4] is -0.557 (inactive); in assay [6], 0.0056 (inactive). The NADPH fluorescence slope in assay [5] was -4.4e-06 (inactive).
On to `Cc1sc2nc(SCC(=O)NCc3ccco3)n(CCc3ccccc3)c(=O)c2c1C`, for which, in assay [1], the cell count was 589. Also, the inhibition in assay [1] is -17.7% (inactive); in assay [3], -45.3% (inactive); in assay [7] it was 13.1% (inactive); in assay [8] it was 0.6% (inactive). Besides, the inhibition of aggregation in assay [2] was -11.6% (inactive). Moreover, the nuclei count turned out to be 101% in assay [2] and 108% in assay [3]. Also, the fluorescence slope in assay [4] is -0.394 (inactive); in assay [6], 0.0086 (inactive). The NADPH fluorescence slope in assay [5] is 5.5e-06 (inactive).
Turning to `COc1ccccc1-n1nnnc1SCc1ccccc1`, in assay [1], the cell count is 211. Moreover, the inhibition in assay [1] is -1.5% (inactive); in assay [3], -25.5% (inactive); in assay [7], 13% (inactive); in assay [8], 16.5% (inactive). The inhibition of aggregation in assay [2] is 6.5% (inactive). For the same molecule, the nuclei count in assay [2] was found to be 108%; in assay [3], 92.6%. Moreover, the fluorescence slope was -0.51 (inactive) in assay [4] and 0.00333 (inactive) in assay [6]. The NADPH fluorescence slope in assay [5] was -2.7e-05 (inactive).
Turning to `CCOc1ccccc1Nc1nc2ccccc2[nH]1`, the cell count in assay [1] came out at 327. The inhibition in assay [1] was 1.2% (inactive); in assay [3], 2.9% (inactive); in assay [7], -18.9% (inactive); in assay [8], -39.8% (inactive). Also, the inhibition of aggregation in assay [2] was 5.9% (inactive). In addition, the nuclei count came out at 111% in assay [2] and 109% in assay [3]. The fluorescence slope in assay [4] is -0.524 (inactive); in assay [6], 0.00599 (inactive). For the same molecule, the NADPH fluorescence slope in assay [5] is -0.000156 (active).
For the molecule `Cc1ccc(Cn2c(SCC(C)C)nc3c2c(=O)n(C)c(=O)n3C)cc1`, in assay [1], the cell count was 468. In addition, the inhibition in assay [1] was -1.3% (inactive); in assay [3], -65.5% (inactive); in assay [7], 16.7% (inactive); in assay [8], 14.4% (inactive). Also, in assay [2], the inhibition of aggregation is -13.4% (inactive). In addition, the nuclei count was determined as 111% in assay [2] and 119% in assay [3]. The fluorescence slope in assay [4] was -0.468 (inactive); in assay [6], 0.00373 (inactive). Besides, the NADPH fluorescence slope in assay [5] was -0.000354 (inactive).
As for `COc1cc(NC(=O)c2cc(OC)c(OC)c(OC)c2)c(OC)cc1NC(=O)CN1CCCCC1`, the cell count in assay [1] was 700. Besides, the inhibition in assay [1] was -11.1% (inactive); in assay [3], -14.6% (inactive); in assay [7] it was 3.03% (inactive); in assay [8] it was -8.31% (inactive). Besides, in assay [2], the inhibition of aggregation is 12.2% (inactive). For the same molecule, the nuclei count in assay [2] and in assay [3] was 115% in each case. Also, the figures for the fluorescence slope in assay [4] and in assay [6] were -0.309 (inactive) and 0.00436 (inactive), respectively. In addition, the NADPH fluorescence slope in assay [5] is -3.3e-05 (inactive).
As for `COCCn1c(SCC(=O)Nc2nnc(C)s2)nnc1-c1c[nH]c2ccccc12`, the cell count in assay [1] is 518. The inhibition is 7.1% (inactive) in assay [1], -37.4% (inactive) in assay [3], 5.93% (inactive) in assay [7] and 14.2% (inactive) in assay [8]. Also, the inhibition of aggregation in assay [2] is -15.6% (inactive). For the same molecule, the nuclei count in assay [2] came to 114%; in assay [3] it was 113%. Further, the fluorescence slope is -0.505 (inactive) in assay [4] and 0.00466 (inactive) in assay [6]. In assay [5], the NADPH fluorescence slope was -0.00026 (inactive).
Consider `CCCCCc1c(O)c2ccccc2[nH]c1=O`, for which the cell count in assay [1] worked out at 596. Moreover, the inhibition in assay [1] was -9.8% (inactive); in assay [3] it was -4.6% (inactive); in assay [7], 11.7% (inactive); in assay [8], 13.8% (inactive). In addition, the inhibition of aggregation in assay [2] was -15.9% (inactive). In addition, the nuclei count in assay [2] is 109%; in assay [3], 87%. The fluorescence slope in assay [4] is -0.565 (inactive); in assay [6], 0.00337 (inactive). The NADPH fluorescence slope in assay [5] was -9.6e-05 (inactive).
In the case of `Cc1ccccc1-c1noc(N)c1C#N`, the cell count in assay [1] came to 515. In addition, the inhibition in assay [1] was 5.3% (inactive); in assay [3], 4.6% (inactive); in assay [7], 12.5% (inactive); in assay [8], -2.11% (inactive). For the same molecule, in assay [2], the inhibition of aggregation was -0.5% (inactive). Moreover, the values for the nuclei count in assay [2] and in assay [3] were 95.2% and 103%, respectively. Further, the fluorescence slope in assay [4] is -0.317 (inactive); in assay [6] it was 0.00617 (inactive). In addition, the NADPH fluorescence slope in assay [5] is -2.3e-05 (inactive).
